# A selection: hits, their analogues and other compounds. The true share with any hit is near 6%.
# EphB4 antag = EphB4-ephrin-B2 interaction antagonism; P54760; actives 0.15% (n = 97,000); inhibition, % at 7 µM; AID 720; EphB4 LBD / TNYL-RAW-Alexa532 peptide, fluorescence polarization;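 active = inhibition above the screen-wide mean inhibition plus 3 SD, cut at about 15% in these data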;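 note: 0% = DMSO wells and 100% = excess unlabeled TNYL-RAW peptide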
# Target sequence (P54760 whole entry, looked up, the tested form may be a part): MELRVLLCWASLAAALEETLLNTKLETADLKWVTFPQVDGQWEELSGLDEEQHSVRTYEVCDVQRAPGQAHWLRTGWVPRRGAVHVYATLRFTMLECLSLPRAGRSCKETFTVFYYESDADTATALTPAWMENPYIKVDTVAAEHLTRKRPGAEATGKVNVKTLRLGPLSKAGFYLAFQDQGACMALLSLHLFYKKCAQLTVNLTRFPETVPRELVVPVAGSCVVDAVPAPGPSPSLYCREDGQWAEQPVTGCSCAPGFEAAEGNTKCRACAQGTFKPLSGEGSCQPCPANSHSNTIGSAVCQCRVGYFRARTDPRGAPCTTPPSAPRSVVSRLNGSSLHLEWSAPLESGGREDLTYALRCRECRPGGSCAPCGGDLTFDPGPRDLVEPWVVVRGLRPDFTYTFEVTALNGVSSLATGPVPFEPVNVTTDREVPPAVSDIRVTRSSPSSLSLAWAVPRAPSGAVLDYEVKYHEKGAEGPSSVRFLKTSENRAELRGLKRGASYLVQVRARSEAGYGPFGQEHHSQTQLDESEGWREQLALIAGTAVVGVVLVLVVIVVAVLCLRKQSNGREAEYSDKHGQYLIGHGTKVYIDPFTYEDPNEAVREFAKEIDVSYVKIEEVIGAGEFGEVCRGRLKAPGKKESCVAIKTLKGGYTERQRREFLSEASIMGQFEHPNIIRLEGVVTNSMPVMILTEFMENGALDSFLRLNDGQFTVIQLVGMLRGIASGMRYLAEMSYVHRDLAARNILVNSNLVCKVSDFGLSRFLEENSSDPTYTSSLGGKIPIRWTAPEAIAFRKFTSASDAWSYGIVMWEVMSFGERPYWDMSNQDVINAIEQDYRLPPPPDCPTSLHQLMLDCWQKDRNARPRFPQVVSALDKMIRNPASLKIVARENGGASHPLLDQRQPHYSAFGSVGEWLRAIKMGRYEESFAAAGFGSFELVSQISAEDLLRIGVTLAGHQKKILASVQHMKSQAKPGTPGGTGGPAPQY
# Ecoli tolC = E. coli tolC mutant growth inhibition; E. coli BW25113 tolC mutant growth, OD615; growth inhibition, % at 10 µM (by protocol); actives 2.2% (n = 65,000); AID 573;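 active = growth inhibition at or above a cutoff equal to the mean over every tested compound plus 3 SD, cut at about 60% in these data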;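 note: growth measured after 20 h incubation at 37 °C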
#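 System: E. coli ΔtolC::kan strain BW25113; Buffer or medium: LB broth supplemented with 50 µg/mL kanamycin; Compound: 10 µM final, single dose; Incubation: bacterial growth with compound for 20 h at 37 °C; Signal: A615 absorbance measurement; Evaluation: growth inhibition in percent.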
# Ecoli WT expand = growth inhibitors of E. coli BW25113 wild type; OD600 absorbance; growth inhibition, % at 100 µM; actives 0.15% (n = 98,000); AID 710;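 active = growth inhibition above about 50% at one test dose, limit read from the data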;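 note: growth measured after 20 h incubation at 37 °C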
# PostGolgi ctrl = yeast control strain growth, post-Golgi counter-screen. actives 5% (n = 98,000). inhibition, % at 10 µM. efflux-deficient yeast background strain, growth absorbance A615, 16 h. AID 738
# PostGolgi yeast = growth inhibition of a yeast mutant, post-Golgi transport screen | post-Golgi transport phenotypic cell assay | inhibition, % at 10 µM | actives 0.9% (n = 98,000);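 note: yeast cells grown in 1536-well plates; yeast grown about 18 h at 30C before absorbance read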
# * marks the source's active call; other numbers are inactive results; . = no result given. Cut-off read from the data, not from the text of the source, unless noted: active = inhibition above about 30%; inactive = the rest.
SMILES,EphB4 antag,Ecoli tolC,Ecoli WT expand,PostGolgi ctrl,PostGolgi yeast
CCOC(=O)c1nc2sc3c(c2c(=O)[nH]1)CCCC3,8.1,4.3,-5.0,-2.1,-2.6
CCn1c(=O)[nH]c2cc(C(=O)N3CCN(c4ccccc4)CC3)ccc2c1=O,-1.2,4.2,3.0,4.7,36.5*
CC1CC(C)CN(c2nc3c(c(=O)[nH]c(=O)n3C)n2CCSc2nc3ccccc3o2)C1 (centres undefined),.,3.2,.,.,.
CCCCC1(C)OC(=O)C(=Cc2ccc(N(C)C)cc2)C(=O)O1 (centres undefined),0.1,.,6.0,30.9*,2.9
O=C(COc1ccccc1)Nc1cccc(-c2nc3cc4ccccc4cc3[nH]2)c1,4.0,.,-11.0,19.7,45.4*
CCn1c(=O)c2c(O)cc(=O)oc2c2ccccc21,6.2,.,-2.0,1.8,31.5*
Cc1ccccc1OCC(=O)O/N=C(\N)Cc1ccc(Cl)cc1,8.4,.,8.0,11.1,-0.9
CCn1cc(C(=O)Nc2nnc(C)s2)c(=O)c2cc(F)c(N3CCN(C(=O)c4ccco4)CC3)cc21,-8.3,.,.,.,.
O=C(COc1ccc(-c2nnc(N3CCCCC3)c3ccccc23)cc1)N1CCCCC1,-4.2,18.8,6.0,15.0,-1.1
COc1ccc2nc(NC(=O)CSc3nc(C)cc(=O)[nH]3)sc2c1,2.7,.,-2.0,20.5,0.2
O=[N+]([O-])c1cc(-c2nnc(C34CC5CC(CC(C5)C3)C4)o2)cc([N+](=O)[O-])c1,-0.9,.,-14.0,47.0*,7.0
COc1ccccc1N1CCN(c2nc(C)nc3c2oc2ccccc23)CC1,0.6,97.5*,-3.0,28.8,8.8
COc1ccc(Cc2nc(-c3ccc(Cl)cc3)no2)cc1,3.3,49.7,4.0,10.4,-2.6
O=C1c2ccccc2CCCC12N=NCC2c1cccc2ccccc12 (centres undefined),1.8,.,-18.0,32.5*,6.3
Cc1ccc(S(=O)(=O)N(CCC(=O)O)Cc2ccc(Cl)cc2)cc1,1.5,.,-5.0,-3.8,13.1
C=CCSC(=C(C#N)C#N)c1cc2c([nH]1)CCCC2,3.3,.,14.0,24.4,4.8
CC(=O)C1=C(C)NC(SCC(=O)c2ccc(Cl)cc2Cl)=C(C#N)C1c1ccco1 (centres undefined),-6.3,48.2,-12.0,33.8*,6.2
CCc1nnc(NC(=O)c2ccc(S(=O)(=O)N(CC)CC)cc2)s1,-2.5,4.2,-14.0,13.0,-7.4
O=c1cc(N2CCCCC2)c(-c2ccccc2)nn1Cc1ccc(Cl)cc1,-0.6,.,-4.0,29.5,-1.9
Cc1[nH]n(C(C)(C)C)c(=O)c1Sc1ccccc1,4.9,-6.2,-3.0,-4.8,15.7
COc1ccc(NC(C)=O)cc1NC(=O)CN1CCN(S(=O)(=O)c2ccc(C(C)C)cc2)CC1,-3.9,-8.1,-1.0,-0.9,-1.0
COc1ccc(C2C(C(=O)c3ccco3)=C(O)C(=O)N2Cc2cccnc2)cc1OC (centres undefined),-15.4,12.4,2.0,33.8*,6.2
O=C(CN(C(=O)CNC(=O)c1ccco1)c1ccc(Cl)c(Cl)c1)NC1CCCCC1,-4.4,72.0*,9.0,5.6,-2.9
CCOc1ccc(C(=O)N(CN2CCCC2=O)c2ccc(C)cc2)cc1,-0.9,-13.3,.,.,.
Cc1ccc(CNS(=O)(=O)N(C)C)cc1,0.7,.,1.0,2.2,8.1
SMILES,EphB4 antag,Ecoli tolC,Ecoli WT expand,PostGolgi ctrl,PostGolgi yeast
FC(F)(F)c1nc(-c2ccncc2)ncc1-c1nnnn1-c1ccccc1,6.9,.,3.0,13.0,2.2
Cc1ccc(-c2cc(C(=O)N/N=C/c3c(C)nn(C)c3C)c3ccccc3n2)c(C)c1,1.2,.,-1.0,-5.6,-6.3
Cc1ccc(NN2C(=O)C=C(c3ccc(Cl)cc3)C2=O)cc1,-0.4,.,3.0,99.4*,106.4*
C=C(C)Cn1c(SCC)nc2ccccc2c1=O,-4.3,25.4,3.0,44.3*,0.6
CC1(C)CC(=O)C(C=NCCN2CCN(CCCCS(=O)(=O)O)CC2)=C(O)C1,-0.9,-6.9,-1.0,32.5*,5.6
Cc1ccc(OCC(=O)N2CCN(C(=O)Cc3ccccc3)CC2)cc1,-0.3,-1.9,3.0,30.9*,2.7
Cc1ccc(-c2cc(C(F)(F)F)n3nc(C(=O)NCCCn4ccnc4)cc3n2)cc1C,0.8,.,-2.0,15.0,-2.9
O=C(NCc1ccco1)c1ccccc1Nc1ccc(F)cc1,6.4,4.8,2.0,31.7*,-4.9
COc1ccc(-c2cnc(N)nc2-c2ccc(OC)cc2O)cc1,-17.0,7.4,3.0,28.2,-5.9
Cc1nnsc1C(=O)NC(C)C12CC3CC(CC(C3)C1)C2 (centres undefined),2.3,.,5.0,6.5,0.0
COC(=O)c1ccc(Cn2cnc3c(sc4nc(N5CCOCC5)c5c(c43)CCCC5)c2=O)o1,.,5.6,-8.0,22.4,2.4
CCn1c2c(c3cc(Br)ccc31)CCC/C2=N\O,1.8,47.1,-1.0,41.0*,5.7
CCOc1ccc(NC(=O)CCn2c(=O)[nH]c3ccsc3c2=O)cc1,4.3,.,-12.0,3.1,0.5
O=C(CSC1CC(=O)N(CC(c2ccccc2)c2ccccc2)C1=O)Nc1ccc(Cl)cc1 (centres undefined),-3.3,.,-22.0,41.5*,11.1
CCCCc1ccc(CC2S/C(=C(\C#N)C(=O)N3CCOCC3)N(c3ccccc3)C2=O)cc1 (centres undefined),7.6,.,2.0,37.5*,-5.9
Cc1nn(Cc2ccc(Cl)cc2Cl)c(C)c1NC(=O)c1sc2ccccc2c1Cl,-3.9,.,0.0,2.6,1.7
CCCCNS(=O)(=O)c1ccc(OC)c(C)c1,2.3,.,.,.,.
Cc1ccc(C2c3c(-c4ccccc4O)n[nH]c3C(=O)N2Cc2ccncc2)cc1 (centres undefined),-11.1,68.8*,5.0,-1.5,-6.2
O=C(Nc1sc2c(c1C(=O)O)CCC2)c1ccco1,3.2,.,-11.0,4.2,-1.0
N=C1N(/N=C/c2ccccc2)C(=Nc2ccccc2)C(=S)N1c1ccccc1,-2.9,.,.,.,.
COc1ccc(-c2noc(Cc3ccc(Cl)cc3)n2)cc1OC,1.0,62.8*,-12.0,25.8,6.2
Cc1ccc(C(=O)Nc2ccccc2Oc2ccccc2)cc1[N+](=O)[O-],-1.8,.,-26.0,33.9*,-9.1
COCC(=O)N(Cc1ccccc1)c1ccccn1,5.4,6.7,-4.0,16.3,2.2
O=Nc1c2nc3ccccc3n(O)c-2c2ccccc12,-4.5,87.1*,2.0,22.9,6.6
CCOc1ccc(S(=O)(=O)NCCOC)cc1C,-2.6,.,10.0,45.4*,-3.4
O=C(NCC(c1cccnc1)N1CCN(c2ccc(F)cc2)CC1)c1ccc(F)cc1 (centres undefined),3.2,-14.6,1.0,17.5,2.4
COc1ccc(C(=O)C(CN2CCOCC2)c2ccccc2)cc1F (centres undefined),-1.8,78.2*,15.0,26.4,-2.0
Cn1cc(S(=O)(=O)N2CCN(c3cccc(C(F)(F)F)c3)CC2)c(=O)n(C)c1=O,0.6,-7.2,4.0,3.5,-9.3
COc1ccc(O)c(-c2c(-c3ccc(Cl)cc3)n[nH]c2C)c1,-1.8,51.6,4.0,26.1,-3.6
CCC(CC)C(=O)Nc1cccc(C(=O)NCc2ccco2)c1,-2.8,4.4,7.0,42.4*,-5.0
